Results published in ChEMBL document CHEMBL1140929, “Synthesis and evaluation of 18F-labeled 2-phenylbenzothiazoles as positron emission tomography imaging agents for amyloid plaques in Alzheimer's disease” (J Med Chem, 2009).

Tests used:
[1] = target: Amyloid-beta precursor protein (Homo sapiens, UniProt P05067); test: Displacement of [125I]IMPY from beta-amyloid plaques in Alzheimer's disease patient brain homogenate; format: tissue-based
[2] = Biodistribution in NMRI mouse urine at 3.7 MBq/mL, iv after 2 mins by gamma counting; format: ADME, organism-based; details: in vivo
In short: (§1)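 Male NMRI mice (30-40 g) anaesthetised with 0.1 mL ip Hypnorm (fentanyl citrate 63 µg/mL, fluanisone 2 mg/mL). Each received 0.1 mL of HPLC-purified 18F tracer, diluted in 0.9% NaCl to 3.7 MBq/mL (ethanol ≤10%, THF ≤0.02%), via tail vein. Killed by decapitation at 2 or 60 min; blood and organs weighed and γ-counted. Background-corrected, expressed as %ID or %ID/g.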

Lung [3] = test: Biodistribution in NMRI mouse lung assessed per gram of tissue at 3.7 MBq/mL, iv after 2 mins by gamma counting; format: ADME, organism-based; details: in vivo; in short: as §1
Blood [4] = test: Biodistribution in NMRI mouse blood at 3.7 MBq/mL, iv after 60 mins by gamma counting; format: ADME, organism-based; details: in vivo, 1 h; in short: as §1
Stomach [5] = test: Biodistribution in NMRI mouse stomach at 3.7 MBq/mL, iv after 60 mins by gamma counting; format: ADME, organism-based; details: in vivo, 1 h; in short: as §1
[6] = Biodistribution in NMRI mouse cerebrum at 3.7 MBq/mL, iv after 60 mins by gamma counting; format: ADME, organism-based; details: in vivo, 1 h; in short: as §1
[7] = Biodistribution in NMRI mouse cerebrum at 3.7 MBq/mL, iv after 2 mins by gamma counting; format: ADME, organism-based; details: in vivo; in short: as §1
Blood [8] = test: Biodistribution in NMRI mouse blood assessed per gram of tissue at 3.7 MBq/mL, iv after 2 mins by gamma counting; format: ADME, organism-based; details: in vivo; in short: as §1
Liver [9] = test: Biodistribution in NMRI mouse liver assessed per gram of tissue at 3.7 MBq/mL, iv after 2 mins by gamma counting; format: ADME, organism-based; details: in vivo; in short: as §1
Liver [10] = test: Biodistribution in NMRI mouse liver at 3.7 MBq/mL, iv after 60 mins by gamma counting; format: ADME, organism-based; details: in vivo, 1 h; in short: as §1
Kidney [11] = test: Biodistribution in NMRI mouse kidney assessed per gram of tissue at 3.7 MBq/mL, iv after 2 mins by gamma counting; format: ADME, organism-based; details: in vivo; in short: as §1
Liver [12] = test: Biodistribution in NMRI mouse liver assessed per gram of tissue at 3.7 MBq/mL, iv after 60 mins by gamma counting; format: ADME, organism-based; details: in vivo, 1 h; in short: as §1
Kidney [13] = test: Biodistribution in NMRI mouse kidney assessed per gram of tissue at 3.7 MBq/mL, iv after 60 mins by gamma counting; format: ADME, organism-based; details: in vivo, 1 h; in short: as §1
[14] = Biodistribution in NMRI mouse spleen/pancreas at 3.7 MBq/mL, iv after 60 mins by gamma counting; format: ADME, organism-based; details: in vivo, 1 h; in short: as §1
[15] = Biodistribution in NMRI mouse spleen/pancreas assessed per gram of tissue at 3.7 MBq/mL, iv after 60 mins by gamma counting; format: ADME, organism-based; details: in vivo, 1 h; in short: as §1
[16] = Biodistribution in NMRI mouse cerebrum assessed per gram of tissue at 3.7 MBq/mL, iv after 2 mins by gamma counting; format: ADME, organism-based; details: in vivo; in short: as §1
Heart [17] = test: Biodistribution in NMRI mouse heart assessed per gram of tissue at 3.7 MBq/mL, iv after 2 mins by gamma counting; format: ADME, organism-based; details: in vivo; in short: as §1
Cerebellum [18] = test: Biodistribution in NMRI mouse cerebellum at 3.7 MBq/mL, iv after 60 mins by gamma counting; format: ADME, organism-based; details: in vivo, 1 h; in short: as §1
Lung [19] = test: Biodistribution in NMRI mouse lung at 3.7 MBq/mL, iv after 60 mins by gamma counting; format: ADME, organism-based; details: in vivo, 1 h; in short: as §1
Heart [20] = test: Biodistribution in NMRI mouse heart at 3.7 MBq/mL, iv after 60 mins by gamma counting; format: ADME, organism-based; details: in vivo, 1 h; in short: as §1
Blood [21] = test: Biodistribution in NMRI mouse blood at 3.7 MBq/mL, iv after 2 mins by gamma counting; format: ADME, organism-based; details: in vivo; in short: as §1
[22] = Biodistribution in NMRI mouse cerebrum assessed per gram of tissue at 3.7 MBq/mL, iv after 60 mins by gamma counting; format: ADME, organism-based; details: in vivo, 1 h; in short: as §1
Lung [23] = test: Biodistribution in NMRI mouse lung assessed per gram of tissue at 3.7 MBq/mL, iv after 60 mins by gamma counting; format: ADME, organism-based; details: in vivo, 1 h; in short: as §1
Cerebellum [24] = test: Biodistribution in NMRI mouse cerebellum assessed per gram of tissue at 3.7 MBq/mL, iv after 2 mins by gamma counting; format: ADME, organism-based; details: in vivo; in short: as §1
Intestine [25] = test: Biodistribution in NMRI mouse intestine at 3.7 MBq/mL, iv after 60 mins by gamma counting; format: ADME, organism-based; details: in vivo, 1 h; in short: as §1
Heart [26] = test: Biodistribution in NMRI mouse heart assessed per gram of tissue at 3.7 MBq/mL, iv after 60 mins by gamma counting; format: ADME, organism-based; details: in vivo, 1 h; in short: as §1
Cerebellum [27] = test: Biodistribution in NMRI mouse cerebellum at 3.7 MBq/mL, iv after 2 mins by gamma counting; format: ADME, organism-based; details: in vivo; in short: as §1
Heart [28] = test: Biodistribution in NMRI mouse heart at 3.7 MBq/mL, iv after 2 mins by gamma counting; format: ADME, organism-based; details: in vivo; in short: as §1
[29] = Biodistribution in NMRI mouse spleen/pancreas at 3.7 MBq/mL, iv after 2 mins by gamma counting; format: ADME, organism-based; details: in vivo; in short: as §1
[30] = Biodistribution in NMRI mouse urine at 3.7 MBq/mL, iv after 60 mins by gamma counting; format: ADME, organism-based; details: in vivo, 1 h; in short: as §1
Lung [31] = test: Biodistribution in NMRI mouse lung at 3.7 MBq/mL, iv after 2 mins by gamma counting; format: ADME, organism-based; details: in vivo
[32] = Biodistribution in NMRI mouse spleen/pancreas assessed per gram of tissue at 3.7 MBq/mL, iv after 2 mins by gamma counting; format: ADME, organism-based; details: in vivo; in short: as §1
Cerebellum [33] = test: Biodistribution in NMRI mouse cerebellum assessed per gram of tissue at 3.7 MBq/mL, iv after 60 mins by gamma counting; format: ADME, organism-based; details: in vivo, 1 h; in short: as §1
Liver [34] = test: Biodistribution in NMRI mouse liver at 3.7 MBq/mL, iv after 2 mins by gamma counting; format: ADME, organism-based; details: in vivo; in short: as §1
Kidney [35] = test: Biodistribution in NMRI mouse kidney at 3.7 MBq/mL, iv after 60 mins by gamma counting; format: ADME, organism-based; details: in vivo, 1 h; in short: as §1
Blood [36] = test: Biodistribution in NMRI mouse blood assessed per gram of tissue at 3.7 MBq/mL, iv after 60 mins by gamma counting; format: ADME, organism-based; details: in vivo, 1 h; in short: as §1
Intestine [37] = test: Biodistribution in NMRI mouse intestine at 3.7 MBq/mL, iv after 2 mins by gamma counting; format: ADME, organism-based; details: in vivo; in short: as §1
Stomach [38] = test: Biodistribution in NMRI mouse stomach at 3.7 MBq/mL, iv after 2 mins by gamma counting; format: ADME, organism-based; details: in vivo; in short: as §1

Chain of Amyloid-beta precursor protein (P05067 whole entry): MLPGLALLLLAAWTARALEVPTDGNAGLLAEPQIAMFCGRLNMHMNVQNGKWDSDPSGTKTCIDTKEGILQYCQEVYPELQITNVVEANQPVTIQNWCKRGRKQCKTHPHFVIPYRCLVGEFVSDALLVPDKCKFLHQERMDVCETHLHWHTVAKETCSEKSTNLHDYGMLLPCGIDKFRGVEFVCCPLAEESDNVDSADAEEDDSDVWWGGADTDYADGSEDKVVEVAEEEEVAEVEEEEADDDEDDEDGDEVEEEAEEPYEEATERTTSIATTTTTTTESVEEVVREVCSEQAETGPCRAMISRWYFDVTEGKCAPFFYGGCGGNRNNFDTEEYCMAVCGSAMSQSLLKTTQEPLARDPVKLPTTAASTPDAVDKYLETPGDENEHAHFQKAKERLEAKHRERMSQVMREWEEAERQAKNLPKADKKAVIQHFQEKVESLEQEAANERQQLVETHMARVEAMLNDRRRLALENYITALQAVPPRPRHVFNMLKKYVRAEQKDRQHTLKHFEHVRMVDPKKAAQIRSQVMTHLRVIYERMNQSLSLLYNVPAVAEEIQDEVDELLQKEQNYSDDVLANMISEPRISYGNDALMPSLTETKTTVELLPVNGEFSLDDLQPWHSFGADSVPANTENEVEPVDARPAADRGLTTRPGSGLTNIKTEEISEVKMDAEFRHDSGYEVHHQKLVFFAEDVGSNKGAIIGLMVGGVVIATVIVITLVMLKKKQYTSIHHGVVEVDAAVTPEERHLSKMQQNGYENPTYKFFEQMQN

## Oc1ccc2nc(-c3ccc(F)cc3)sc2c1
[1]
  Ki: 22.5 nM

## Cc1ccc2nc(-c3ccc([18F])cc3)sc2c1
[2]
  Drug uptake: 0.2 %ID
Lung [3]
  Drug uptake: 14.4 % ID/g
Blood [4]
  Drug uptake: 2.8 %ID
Stomach [5]
  Drug uptake: 1.1 %ID
[6]
  Drug uptake: 0.07 %ID
[7]
  Drug uptake: 1.62 %ID
Blood [8]
  Drug uptake: 2.2 % ID/g
Liver [9]
  Drug uptake: 12 % ID/g
Liver [10]
  Drug uptake: 51.8 %ID
Kidney [11]
  Drug uptake: 9.3 % ID/g
Liver [12]
  Drug uptake: 24.6 % ID/g
Kidney [13]
  Drug uptake: 3.6 % ID/g
[14]
  Drug uptake: 0.1 %ID
[15]
  Drug uptake: 0.4 % ID/g
[16]
  Drug uptake: 5.33 % ID/g
Heart [17]
  Drug uptake: 5.4 % ID/g
Cerebellum [18]
  Drug uptake: 0.04 %ID
Lung [19]
  Drug uptake: 0.3 %ID
Heart [20]
  Drug uptake: 0.1 %ID
Blood [21]
  Drug uptake: 5.7 %ID
[22]
  Drug uptake: 0.27 % ID/g
Lung [23]
  Drug uptake: 1.3 % ID/g
Cerebellum [24]
  Drug uptake: 5.99 % ID/g
Intestine [25]
  Drug uptake: 19.3 %ID
Heart [26]
  Drug uptake: 0.5 % ID/g
Cerebellum [27]
  Drug uptake: 0.42 %ID
Heart [28]
  Drug uptake: 0.9 %ID
[29]
  Drug uptake: 1.3 %ID
[30]
  Drug uptake: 5.8 %ID
Lung [31]
  Drug uptake: 3.6 %ID
[32]
  Drug uptake: 4 % ID/g
Cerebellum [33]
  Drug uptake: 0.39 % ID/g
Liver [34]
  Drug uptake: 24.8 %ID
Kidney [35]
  Drug uptake: 2.3 %ID
Blood [36]
  Drug uptake: 1.1 % ID/g
Intestine [37]
  Drug uptake: 8.9 %ID
Stomach [38]
  Drug uptake: 1.3 %ID
